≈ marks a conversion by molar mass, not a printed value.
Assays:
RAW264.7 = experiment: Cytotoxicity against mouse RAW264.7 cells assessed as inhibition of cell viability after 72 hrs by MTT assay; type: cell-based; details: RAW264.7, 72 h
Method in brief: (§1)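 Mouse RAW 264.7 macrophages grown in DMEM with 10% FBS, 2 mM L-glutamine and penicillin/streptomycin at 37 °C, 5% CO2. Seeded at 10,000 cells/well for 12 h. Compound diluted 1000× from DMSO stock into 1% FBS medium (DMSO under 0.1%), over a concentration gradient, 72 h exposure. MTT formazan dissolved in DMSO for 45 min, absorbance read at 562 nm. Quadruplicate wells, at least three runs (N = 12).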

Pseudomonas aeruginosa = experiment: Antibacterial activity against Pseudomonas aeruginosa ATCC2785 assessed as bacterial growth inhibition after 24 hrs by broth dilution method; type: functional; details: ATCC2785, 24 h
[1] = Selectivity index, ratio of IC50 for mouse RAW264.7 cells to MIC for methicillin-resistant Staphylococcus aureus ATCC510019; type: toxicity; details: read-out: Selectivity Index
Method in brief: (§2)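 SI = IC50 in mouse RAW 264.7 macrophages divided by broth-dilution MIC. For cytotoxicity, cells in DMEM/10% FBS/2 mM L-glutamine were seeded at 10,000/well for 12 h. They were then dosed across a concentration gradient in 1% FBS medium with DMSO below 0.1% for 72 h. Read-out was MTT, absorbance 562 nm, 4 wells × at least 3 runs.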

Staphylococcus aureus [2] = experiment: Antibacterial activity against methicillin-resistant Staphylococcus aureus ATCC515992 assessed as bacterial growth inhibition after 24 hrs by broth dilution method; type: functional; details: ATCC515992, 24 h
Staphylococcus aureus [3] = experiment: Antibacterial activity against methicillin-resistant Staphylococcus aureus ATCC425055 assessed as bacterial growth inhibition after 24 hrs by broth dilution method; type: functional; details: ATCC425055, 24 h
[4] = system: Staphylococcus epidermidis; experiment: Ratio of penicillin MIC to compound MIC for Staphylococcus epidermidis ATCC12228 after 24 hrs by broth dilution method; type: functional
Method in brief: (§3)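 MICs came from broth double dilution from 256 µg/mL in 5×10^5 cells/mL culture, 37 °C, 24 h, read visually as the lowest concentration without turbidity. The ratio is the reference antibiotic's MIC over the compound's MIC.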

[5] = Selectivity index, ratio of IC50 for mouse RAW264.7 cells to MIC for methicillin-resistant Staphylococcus aureus ATCC513045; type: toxicity; details: read-out: Selectivity Index; method in brief: as §2
Bacillus subtilis [6] = experiment: Antibacterial activity against Bacillus subtilis ATCC6633 assessed as bacterial growth inhibition after 24 hrs by broth dilution method; type: functional; details: ATCC6633, 24 h
[7] = Cytotoxicity against mouse RAW264.7 cells assessed as cell viability at 8 ug/ml after 72 hrs by MTT assay; type: cell-based; details: read-out: Activity; method in brief: as §1
Staphylococcus aureus [8] = experiment: Antibacterial activity against methicillin-resistant Staphylococcus aureus ATCC52056 assessed as bacterial growth inhibition after 24 hrs by broth dilution method; type: functional; details: ATCC52056, 24 h
[9] = Selectivity index, ratio of IC50 for mouse RAW264.7 cells to MIC for Staphylococcus aureus ATCC25923; type: toxicity; details: read-out: Selectivity Index; method in brief: as §2
[10] = Selectivity index, ratio of IC50 for mouse RAW264.7 cells to MIC for methicillin-resistant Staphylococcus aureus ATCC51033; type: toxicity; details: read-out: Selectivity Index; method in brief: as §2
Escherichia coli = experiment: Antibacterial activity against Escherichia coli ATCC25922 assessed as bacterial growth inhibition after 24 hrs by broth dilution method; type: functional; details: ATCC25922, 24 h
[11] = Selectivity index, ratio of IC50 for mouse RAW264.7 cells to MIC for methicillin-resistant Staphylococcus aureus ATCC425055; type: toxicity; details: read-out: Selectivity Index; method in brief: as §2
Staphylococcus aureus [12] = experiment: Antibacterial activity against Staphylococcus aureus ATCC25923 assessed as bacterial growth inhibition after 24 hrs by broth dilution method; type: functional; details: ATCC25923, 24 h
[13] = Selectivity index, ratio of IC50 for mouse RAW264.7 cells to MIC for methicillin-resistant Staphylococcus aureus ATCC43300; type: toxicity; details: read-out: Selectivity Index; method in brief: as §2
Staphylococcus aureus [14] = experiment: Antibacterial activity against methicillin-resistant Staphylococcus aureus ATCC523512 assessed as bacterial growth inhibition after 24 hrs by broth dilution method; type: functional; details: ATCC523512, 24 h
Staphylococcus aureus [15] = experiment: Ratio of penicillin MIC to compound MIC for Staphylococcus aureus ATCC25923 after 24 hrs by broth dilution method; type: functional
Staphylococcus aureus [16] = experiment: Antibacterial activity against methicillin-resistant Staphylococcus aureus ATCC43300 assessed as bacterial growth inhibition after 24 hrs by broth dilution method; type: functional; details: ATCC43300, 24 h
[17] = Selectivity index, ratio of IC50 for mouse RAW264.7 cells to MIC for Bacillus subtilis ATCC6633; type: toxicity; details: read-out: Selectivity Index; method in brief: as §2
[18] = system: Staphylococcus epidermidis; experiment: Antibacterial activity against Staphylococcus epidermidis ATCC12228 assessed as bacterial growth inhibition after 24 hrs by broth dilution method; type: functional; details: ATCC12228, 24 h
[19] = Selectivity index, ratio of IC50 for mouse RAW264.7 cells to MIC for methicillin-resistant Staphylococcus aureus ATCC515992; type: toxicity; method in brief: as §2
[20] = Selectivity index, ratio of IC50 for mouse RAW264.7 cells to MIC for methicillin-resistant Staphylococcus aureus ATCC62202; type: toxicity; details: read-out: Selectivity Index; method in brief: as §2
Proteus vulgaris = experiment: Antibacterial activity against Proteus vulgaris ATCC49101 assessed as bacterial growth inhibition after 24 hrs by broth dilution method; type: functional; details: ATCC49101, 24 h
Staphylococcus aureus [21] = experiment: Antibacterial activity against methicillin-resistant Staphylococcus aureus ATCC513045 assessed as bacterial growth inhibition after 24 hrs by broth dilution method; type: functional; details: ATCC513045, 24 h
Staphylococcus aureus [22] = experiment: Ratio of norfloxacin MIC to compound MIC for Staphylococcus aureus ATCC25923 after 24 hrs by broth dilution method; type: functional; method in brief: as §3
[23] = Selectivity index, ratio of IC50 for mouse RAW264.7 cells to MIC for methicillin-resistant Staphylococcus aureus ATCC523512; type: toxicity; details: read-out: Selectivity Index; method in brief: as §2
Staphylococcus aureus [24] = experiment: Antibacterial activity against methicillin-resistant Staphylococcus aureus ATCC62202 assessed as bacterial growth inhibition after 24 hrs by broth dilution method; type: functional; details: ATCC62202, 24 h
[25] = Selectivity index, ratio of IC50 for mouse RAW264.7 cells to MIC for methicillin-resistant Staphylococcus aureus ATCC52056; type: toxicity; details: read-out: Selectivity Index; method in brief: as §2
Staphylococcus aureus [26] = experiment: Antibacterial activity against methicillin-resistant Staphylococcus aureus ATCC51033 assessed as bacterial growth inhibition after 24 hrs by broth dilution method; type: functional; details: ATCC51033, 24 h
[27] = Selectivity index, ratio of IC50 for mouse RAW264.7 cells to MIC for Staphylococcus epidermidis ATCC12228; type: toxicity; details: read-out: Selectivity Index; method in brief: as §2
Staphylococcus aureus [28] = experiment: Antibacterial activity against methicillin-resistant Staphylococcus aureus ATCC510019 assessed as bacterial growth inhibition after 24 hrs by broth dilution method; type: functional; details: ATCC510019, 24 h
Bacillus subtilis [29] = experiment: Ratio of norfloxacin MIC to compound MIC for Bacillus subtilis ATCC6633 after 24 hrs by broth dilution method; type: functional

Compound	IC50 (RAW264.7)	MIC (Pseudomonas aeruginosa)	selectivity ratio [1]	MIC (Staphylococcus aureus [2])	MIC (Staphylococcus aureus [3])	MIC (Bacillus subtilis [6])	viability at 72 h, 8 ug/ml [7]	MIC (Staphylococcus aureus [8])	selectivity ratio [9]	selectivity ratio [10]	MIC (Escherichia coli)	MIC (Staphylococcus aureus [12])	MIC (Staphylococcus aureus [14])	Ratio (Staphylococcus aureus [15])	MIC (Staphylococcus aureus [16])	MIC [18]	selectivity ratio [19]	selectivity ratio [20]	MIC (Proteus vulgaris)	MIC (Staphylococcus aureus [21])	other results
COc1cc(/C=C/c2ccc(C(F)(F)F)cc2)c(C(=O)O)c(O)c1CC=C(C)C	25.7 µg/mL (≈ 63.3 µM)	> 64 µg/mL	12.9	0.5 µg/mL (≈ 1.23 µM)	0.5 µg/mL (≈ 1.23 µM)	1 µg/mL (≈ 2.46 µM)	90.6%	4 µg/mL (≈ 9.84 µM)	12.9	12.9	> 128 µg/mL	2 µg/mL (≈ 4.92 µM)	0.5 µg/mL (≈ 1.23 µM)	1	2 µg/mL (≈ 4.92 µM)	2 µg/mL (≈ 4.92 µM)	51.4	12.9	> 64 µg/mL	8 µg/mL (≈ 19.7 µM)	Ratio [4]: 64; selectivity ratio [5]: 12.9; selectivity ratio [11]: 12.9; selectivity ratio [13]: 12.9; selectivity ratio [17]: 12.9; Ratio (Staphylococcus aureus [22]): 8; selectivity ratio [23]: 12.9; MIC (Staphylococcus aureus [24]): 0.5 µg/mL (≈ 1.23 µM); selectivity ratio [25]: 6.43; MIC (Staphylococcus aureus [26]): 1 µg/mL (≈ 2.46 µM); selectivity ratio [27]: 12.9; MIC (Staphylococcus aureus [28]): 2 µg/mL (≈ 4.92 µM)
COc1cc(/C=C/c2ccc(F)cc2F)c(C(=O)O)c(O)c1CC=C(C)C	46.5 µg/mL (≈ 124 µM)	> 64 µg/mL	23.3	1 µg/mL (≈ 2.67 µM)	0.5 µg/mL (≈ 1.34 µM)	2 µg/mL (≈ 5.34 µM)	94.4%	2 µg/mL (≈ 5.34 µM)	46.5	46.5	> 128 µg/mL	1 µg/mL (≈ 2.67 µM)	2 µg/mL (≈ 5.34 µM)	64	2 µg/mL (≈ 5.34 µM)	0.5 µg/mL (≈ 1.34 µM)	46.5	46.5	> 64 µg/mL	2 µg/mL (≈ 5.34 µM)	Ratio (Bacillus subtilis [29]): 8; MIC (Staphylococcus aureus [24]): 1 µg/mL (≈ 2.67 µM); selectivity ratio [25]: 23.3; MIC (Staphylococcus aureus [26]): 1 µg/mL (≈ 2.67 µM); MIC (Staphylococcus aureus [28]): 2 µg/mL (≈ 5.34 µM)
